Experimental data gathered from unrelated publications.
Protocols differ between the studies behind these lines.
CASP9: Caspase-9 (CASP9, Homo sapiens, UniProt P55211)
MMP1: Interstitial collagenase (MMP1, Homo sapiens, UniProt P03956)
SLC5A7: High affinity choline transporter 1 (SLC5A7, Homo sapiens, UniProt Q9GZV3)

| Compound | target | assay | setting | inhibition |
| --- | --- | --- | --- | --- |
| Cn1cc(-c2cccc(N3CCc4c(sc5c4CC(C)(C)C5)C3=O)c2CO)cc(Nc2ccncn2)c1=O | Hepatocyte growth factor receptor (MET, Homo sapiens, UniProt P08581) | enzyme activity, inhibitor | 1 µM | 9% |
| COCc1c(-c2cc3cc(C)cc(OC)c3s2)c2c(N)ncnn2c1CN1CCNC(=O)C1 | Calcium-dependent protein kinase 1 (CDPK1, Plasmodium falciparum, UniProt P62344) | cell-free assay, competition with immobilised ligand | 1 µM | 93.3% |
| N=C(N)c1ccc2cc(OC(=O)c3ccc(N=C(N)N)cc3)ccc2c1 | CASP9 | enzyme activity, inhibitor | 10 µM | 0% |
| C[C@H](C(=O)N[C@H]1COc2ccccc2[C@@H]1S(C)(=O)=O)c1ccc(F)cc1 | MMP1 | enzyme activity, inhibitor | 10 µM | 13% |
| COc1cc(Nc2ncc(F)c(Nc3ccc4c(n3)NC(=O)C(C)(C)O4)n2)cc(OC)c1OC | Cyclin-dependent kinase-like 1 (CDKL1, Homo sapiens, UniProt Q00532) | binding, competition with immobilised ligand | 10 µM | 84% |
| Cc1ncc(C)n2nc(/C=C/c3nc(N4CCCC4)cc(N4CCOCC4)n3)nc12 | MMP1 | enzyme activity, inhibitor | 10 µM | 7% |
| CCOC(=O)c1ccc(OC(=O)CCCCCNC(=N)N)cc1 | MMP1 | enzyme activity, inhibitor | 10 µM | 2% |
| C#Cc1n[nH]c2c(-c3cn([C@@H](C)c4ccccc4)c(=O)[nH]c3=O)cc(F)cc12 | TRAF2 and NCK-interacting protein kinase (TNIK, Homo sapiens, UniProt Q9UKE5) | enzyme activity, inhibitor | 0.1 µM | -0.3% |
| CN(CCN1CCC(OC(=O)Nc2ccccc2-c2ccccc2)CC1)C(=O)c1ccc(CN2CCC(C(N)=O)CC2)cc1 | SLC5A7 | ligand displacement, radioligand | 1 µM | -6% |
| CN(C)C(=O)COC(=O)Cc1ccc(OC(=O)c2ccc(NC(=N)N)cc2)cc1 | MMP1 | enzyme activity, inhibitor | 10 µM | 3% |
| C#Cc1n[nH]c2c(-c3cn([C@@H](C)c4ccccn4)c(=O)[nH]c3=O)cc(F)cc12 | TGF-beta receptor type-1 (TGFBR1, Homo sapiens, UniProt P36897) | enzyme activity, inhibitor | 0.1 µM | 1.5% |
| COC(=O)CC[C@H](NC(=O)[C@H](CC(C)C)NC(=O)OCc1ccccc1)C(=O)N[C@@H](Cc1cnc[nH]1)C(=O)N[C@@H](CC(=O)OC)C(=O)CF | CASP9 | enzyme activity, inhibitor | 0.1 µM | 7% |
| O=C(Nc1cccnn1)N1CCN([C@@H]2CCOc3cc(C(F)(F)F)ccc32)CC1 | CASP9 | cell-free assay | 20 µM | -4% |
| COc1ccc(S(=O)(=O)N(CC(=O)NO)CC(C)C)cc1 | MMP1 | enzyme activity, inhibitor | 10 µM | 77% |
| COc1ccc(S(=O)(=O)N2CCCCC2)cc1C | SLC5A7 | ligand displacement, radioligand | 10 µM | < 30% |
